# pIC50, pKi: −log10 of the molar value.
# Columns and labels:
# [1] = target: T1, Amine oxidase [flavin-containing] B (Homo sapiens, UniProt P27338); test: Inhibition of human MAO-B
# T1 sequence (P27338 whole entry): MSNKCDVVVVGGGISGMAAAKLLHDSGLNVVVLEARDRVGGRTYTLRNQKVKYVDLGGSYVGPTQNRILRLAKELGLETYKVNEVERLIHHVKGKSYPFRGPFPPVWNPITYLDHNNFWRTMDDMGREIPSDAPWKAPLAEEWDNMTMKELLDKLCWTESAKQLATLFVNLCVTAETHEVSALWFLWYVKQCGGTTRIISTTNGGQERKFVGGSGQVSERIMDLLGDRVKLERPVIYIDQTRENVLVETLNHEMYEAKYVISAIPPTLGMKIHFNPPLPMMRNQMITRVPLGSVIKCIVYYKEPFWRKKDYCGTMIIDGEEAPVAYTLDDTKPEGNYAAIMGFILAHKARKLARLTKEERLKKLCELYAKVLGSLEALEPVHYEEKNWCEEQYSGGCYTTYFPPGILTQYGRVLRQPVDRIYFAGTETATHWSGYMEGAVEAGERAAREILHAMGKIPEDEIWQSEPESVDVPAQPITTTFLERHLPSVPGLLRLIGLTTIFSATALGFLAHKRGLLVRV
# [2] = target: T2, Amine oxidase [flavin-containing] A (Homo sapiens, UniProt P21397); test: Inhibition of human MAO-A
# T2 sequence (P21397 whole entry): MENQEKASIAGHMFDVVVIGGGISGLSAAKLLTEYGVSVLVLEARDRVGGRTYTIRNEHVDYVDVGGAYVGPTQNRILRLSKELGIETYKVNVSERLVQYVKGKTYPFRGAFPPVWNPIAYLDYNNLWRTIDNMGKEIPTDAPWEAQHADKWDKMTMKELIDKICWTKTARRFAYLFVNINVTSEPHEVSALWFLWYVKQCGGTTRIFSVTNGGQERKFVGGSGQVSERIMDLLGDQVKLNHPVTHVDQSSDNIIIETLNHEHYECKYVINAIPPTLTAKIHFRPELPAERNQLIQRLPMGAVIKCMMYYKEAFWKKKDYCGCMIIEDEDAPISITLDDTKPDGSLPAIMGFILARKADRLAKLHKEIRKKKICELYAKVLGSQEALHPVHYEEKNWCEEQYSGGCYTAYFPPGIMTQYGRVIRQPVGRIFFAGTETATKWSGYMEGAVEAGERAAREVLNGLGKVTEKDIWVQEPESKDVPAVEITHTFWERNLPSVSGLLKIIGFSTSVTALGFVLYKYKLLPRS
# In short: (§1)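 Human MAO-A and MAO-B inhibition, screened first at a test concentration of 10 µM.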
# [3] = target: T3, MAO-A (amine oxidase [flavin-containing] A) (Homo sapiens, UniProt P21397); test: Inhibition of human MAO-A at 10 uM relative to control; in short: as §1
# T3 sequence (P21397 whole entry): T2 sequence (P21397 whole entry)
# [4] = target: T4, Adenosine receptor A3 (Homo sapiens) (UniProt P0DMS8); test: Displacement of [3H]PSB-11 from human adenosine A3 receptor expressed in CHO cells relative to control; type: cell-based; parameters: concentration or dose not given beside the values; conditions: concentration not given here
# T4 sequence (whole entry): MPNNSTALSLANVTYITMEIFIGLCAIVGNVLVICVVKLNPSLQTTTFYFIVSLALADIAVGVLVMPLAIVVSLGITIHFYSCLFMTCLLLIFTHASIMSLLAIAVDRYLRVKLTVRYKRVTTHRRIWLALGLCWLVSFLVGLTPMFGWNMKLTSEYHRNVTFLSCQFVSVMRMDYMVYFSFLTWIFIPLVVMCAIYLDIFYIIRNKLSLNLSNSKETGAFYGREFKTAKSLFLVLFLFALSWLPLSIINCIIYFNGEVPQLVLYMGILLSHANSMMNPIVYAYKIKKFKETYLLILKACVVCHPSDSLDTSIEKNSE
# Adenosine receptor A3 [5] = target: T5, Adenosine receptor A3 (Homo sapiens, UniProt P0DMS8); test: Displacement of [3H]PSB-11 from human adenosine A3 receptor expressed in CHO cells; type: cell-based
# T5 sequence (P0DMS8 whole entry): T4 sequence (whole entry)
# [6] = target: T6, Adenosine receptor A2b (Homo sapiens) (UniProt P29275); test: Displacement of [3H]PSB-603 from human adenosine A2B receptor relative to control; parameters: concentration or dose not given beside the values; conditions: concentration not given here
# T6 sequence (whole entry): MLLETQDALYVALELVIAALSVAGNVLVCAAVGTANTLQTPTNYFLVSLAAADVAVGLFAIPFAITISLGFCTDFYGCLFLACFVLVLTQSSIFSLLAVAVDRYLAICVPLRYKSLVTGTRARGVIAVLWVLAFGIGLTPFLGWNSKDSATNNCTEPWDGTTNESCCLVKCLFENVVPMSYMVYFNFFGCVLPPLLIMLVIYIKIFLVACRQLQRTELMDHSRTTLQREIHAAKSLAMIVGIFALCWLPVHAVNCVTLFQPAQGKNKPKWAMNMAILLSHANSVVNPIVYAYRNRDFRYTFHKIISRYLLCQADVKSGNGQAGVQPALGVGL
# Adenosine receptor A2a [7] = target: T7, Adenosine receptor A2a (Rattus norvegicus, UniProt P30543); test: Displacement of [3H]MSX-2 from adenosine A2A receptor in rat brain striatum; type: tissue-based
# T7 sequence (P30543 whole entry): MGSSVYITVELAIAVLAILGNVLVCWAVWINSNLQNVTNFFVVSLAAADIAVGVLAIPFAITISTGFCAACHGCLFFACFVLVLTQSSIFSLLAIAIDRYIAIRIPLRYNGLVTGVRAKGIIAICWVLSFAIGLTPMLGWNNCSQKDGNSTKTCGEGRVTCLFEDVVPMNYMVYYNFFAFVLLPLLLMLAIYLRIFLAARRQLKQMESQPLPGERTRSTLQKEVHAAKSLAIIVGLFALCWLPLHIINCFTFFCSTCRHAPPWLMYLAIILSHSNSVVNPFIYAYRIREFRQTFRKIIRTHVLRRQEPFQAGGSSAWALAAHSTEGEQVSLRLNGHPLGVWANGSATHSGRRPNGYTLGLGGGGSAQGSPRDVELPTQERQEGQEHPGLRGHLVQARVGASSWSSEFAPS
# Adenosine receptor A2b [8] = target: T8, Adenosine receptor A2b (Homo sapiens, UniProt P29275); test: Displacement of [3H]PSB-603 from human adenosine A2B receptor
# T8 sequence (P29275 whole entry): T6 sequence (whole entry)
# Adenosine receptor A1 [9] = target: T9, Adenosine receptor A1 (Homo sapiens, UniProt P30542); test: Displacement of [3H]CCPA from human adenosine A1 receptor expressed in CHO cells; type: cell-based
# T9 sequence (P30542 whole entry): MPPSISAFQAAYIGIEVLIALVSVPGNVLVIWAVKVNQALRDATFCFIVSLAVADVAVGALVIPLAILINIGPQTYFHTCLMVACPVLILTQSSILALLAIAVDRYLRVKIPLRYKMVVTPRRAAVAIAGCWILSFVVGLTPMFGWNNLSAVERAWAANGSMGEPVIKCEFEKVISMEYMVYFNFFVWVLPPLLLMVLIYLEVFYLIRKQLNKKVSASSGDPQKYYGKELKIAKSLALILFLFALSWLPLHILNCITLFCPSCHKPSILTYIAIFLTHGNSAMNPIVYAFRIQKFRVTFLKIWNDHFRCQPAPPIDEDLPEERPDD
# In short: (§2)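 Radioligand binding to human receptors recombinantly expressed in Chinese hamster ovary (CHO) cells. Results are Ki, or % inhibition of radioligand binding at the indicated concentration.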
# Adenosine receptor A1 [10] = target: T10, Adenosine receptor A1 (Rattus norvegicus, UniProt P25099); test: Displacement of [3H]CCPA from adenosine A1 receptor in rat brain cortex; type: tissue-based
# T10 sequence (P25099 whole entry): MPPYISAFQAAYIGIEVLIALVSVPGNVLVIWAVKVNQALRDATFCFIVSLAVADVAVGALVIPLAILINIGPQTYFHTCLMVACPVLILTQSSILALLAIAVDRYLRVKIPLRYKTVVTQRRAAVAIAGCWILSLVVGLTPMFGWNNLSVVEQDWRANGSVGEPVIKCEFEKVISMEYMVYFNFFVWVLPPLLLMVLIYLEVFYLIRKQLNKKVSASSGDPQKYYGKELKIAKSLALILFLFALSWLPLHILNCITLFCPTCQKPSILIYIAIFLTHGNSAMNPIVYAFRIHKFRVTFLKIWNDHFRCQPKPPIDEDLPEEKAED
# In short: (§3)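 Radioligand binding to rat A1 receptors in rat brain cortical membrane preparations. Values are given as Ki, or as % inhibition of radioligand binding at the indicated concentration.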
# [11] = target: T11, Adenosine receptor A1 (Homo sapiens) (UniProt P30542); test: Displacement of [3H]CCPA from human adenosine A1 receptor expressed in CHO cells relative to control; type: cell-based; conditions: concentration not given here; in short: as §2
# T11 sequence (whole entry): T9 sequence (P30542 whole entry)
# [12] = target: T12, Adenosine receptor A1 (Rattus norvegicus) (UniProt P25099); test: Displacement of [3H]CCPA from adenosine A1 receptor in rat brain cortex relative to control; type: tissue-based; parameters: concentration or dose not given beside the values; conditions: concentration not given here; in short: as §3
# T12 sequence (whole entry): T10 sequence (P25099 whole entry)
# [13] = target: T13, MAO-B (amine oxidase [flavin-containing] B) (Homo sapiens, UniProt P27338); test: Inhibition of human MAO-B at 10 uM relative to control; in short: as §1
# T13 sequence (P27338 whole entry): T1 sequence (P27338 whole entry)
# Adenosine receptor A3 [14] = target: T14, Adenosine receptor A3 (Rattus norvegicus, UniProt P28647); test: Binding affinity to rat adenosine A3 receptor
# T14 sequence (P28647 whole entry): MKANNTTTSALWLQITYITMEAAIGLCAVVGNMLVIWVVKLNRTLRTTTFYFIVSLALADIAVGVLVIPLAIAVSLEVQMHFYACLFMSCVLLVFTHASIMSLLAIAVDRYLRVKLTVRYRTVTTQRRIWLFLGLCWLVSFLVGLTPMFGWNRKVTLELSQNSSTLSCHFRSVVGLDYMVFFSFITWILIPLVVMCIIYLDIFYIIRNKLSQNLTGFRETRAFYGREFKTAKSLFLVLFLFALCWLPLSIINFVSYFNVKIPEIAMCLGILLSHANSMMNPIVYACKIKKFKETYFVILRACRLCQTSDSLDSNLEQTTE
# Adenosine receptor A2a [15] = target: T7, Adenosine receptor A2a; test: Binding affinity to rat adenosine A2A receptor
# Adenosine receptor A1 [16] = target: T10, Adenosine receptor A1; test: Binding affinity to rat adenosine A1 receptor
# Adenosine receptor A2a [17] = target: T15, Adenosine receptor A2a (Homo sapiens, UniProt P29274); test: Displacement of [3H]MSX-2 from human adenosine A2A receptor expressed in CHO cells; type: cell-based; in short: as §2
# T15 sequence (P29274 whole entry): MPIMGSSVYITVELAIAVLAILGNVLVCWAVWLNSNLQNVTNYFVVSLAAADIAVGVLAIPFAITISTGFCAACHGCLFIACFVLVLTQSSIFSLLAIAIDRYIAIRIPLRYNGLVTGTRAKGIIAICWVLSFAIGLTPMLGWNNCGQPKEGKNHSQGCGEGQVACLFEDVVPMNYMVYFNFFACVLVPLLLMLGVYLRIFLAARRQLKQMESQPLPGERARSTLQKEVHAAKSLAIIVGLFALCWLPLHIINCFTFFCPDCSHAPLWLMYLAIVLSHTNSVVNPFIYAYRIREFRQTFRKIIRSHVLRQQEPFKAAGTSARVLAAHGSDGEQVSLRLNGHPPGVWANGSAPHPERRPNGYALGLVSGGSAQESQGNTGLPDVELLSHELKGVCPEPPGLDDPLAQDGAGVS
# Adenosine receptor A3 [18] = target: T5, Adenosine receptor A3; test: Binding affinity to human adenosine A3 receptor
# Adenosine receptor A1 [19] = target: T9, Adenosine receptor A1; test: Binding affinity to human adenosine A1 receptor
# Adenosine receptor A2a [20] = target: T15, Adenosine receptor A2a; test: Binding affinity to human adenosine A2A receptor
# Adenosine receptor A2b [21] = target: T8, Adenosine receptor A2b; test: Binding affinity to human adenosine A2B receptor
SMILES,pIC50 [1],pIC50 [2],inhibition at 10 µM [3] [%],inhibition [4] [%],pKi (Adenosine receptor A3 [5]),inhibition [6] [%],pKi (Adenosine receptor A2a [7]),pKi (Adenosine receptor A2b [8]),pKi (Adenosine receptor A1 [9]),pKi (Adenosine receptor A1 [10]),inhibition [11] [%],inhibition [12] [%],pKi (Adenosine receptor A2a [15]),pKi (Adenosine receptor A1 [16]),pKi (Adenosine receptor A2a [17]),further results
Cn1c(=O)c2c(nc3n2CCCN3Cc2ccc(Cl)cc2)n(C)c1=O,6.66,< 5.00,14,36,< 5.00,1,5.14,< 6.00,< 5.00,< 4.60,29,27,–,–,–,–
Cn1c(=O)c2c(nc3n2CCCN3Cc2cccc(Cl)c2)n(C)c1=O,6.46,< 5.00,2,–,4.82,10,6.10,< 6.00,< 5.00,6.36,21,–,–,–,5.69,–
Cn1c(=O)c2c(nc3n2CCCN3c2ccc(F)cc2)n(C)c1=O,–,–,–,–,4.88,–,–,5.00,4.78,< 4.60,–,–,6.83,< 4.60,5.93,pKi (Adenosine receptor A3 [18]): 4.88; pKi (Adenosine receptor A1 [19]): 4.78; pKi (Adenosine receptor A2a [20]): 5.73; pKi (Adenosine receptor A2b [21]): 5.00

# Second part, led by results:
pIC50 [1],pIC50 [2],inhibition at 10 µM [3] [%],inhibition [4] [%],pKi (Adenosine receptor A3 [5]),inhibition [6] [%],pKi (Adenosine receptor A2a [7]),pKi (Adenosine receptor A2b [8]),pKi (Adenosine receptor A1 [9]),pKi (Adenosine receptor A1 [10]),inhibition [11] [%],inhibition [12] [%],pKi (Adenosine receptor A2a [15]),pKi (Adenosine receptor A1 [16]),pKi (Adenosine receptor A2a [17]),SMILES,further results
5.00,< 5.00,6,15,< 5.00,10,5.92,< 6.00,5.00,≤ 4.60,30,47,–,–,–,Cn1c(=O)c2c(nc3n2CCCN3c2ccc(Cl)cc2)n(C)c1=O,inhibition at 10 µM [13]: 6%
< 5.00,< 5.00,3,–,< 5.00,–,5.25,–,–,4.96,–,–,5.25,4.96,–,C#CCn1c(=O)c2c(ncn2C)n(C)c1=O,pKi (Adenosine receptor A3 [14]): < 5.00

# — ChEMBL document CHEMBL3091303, “1,3-Dialkyl-substituted tetrahydropyrimido[1,2-f]purine-2,4-diones as multiple target drugs for the potential treatment of neurodegenerative diseases” (Bioorg Med Chem, 2013)
